The values that follow come from ChEMBL document CHEMBL1833810, “Synthesis and study of a series of 3-arylcoumarins as potent and selective monoamine oxidase B inhibitors” (J Med Chem, 2011).

The structures appear in SMILES notation.

The target of data set [1] is T1, Amine oxidase [flavin-containing] A (Homo sapiens, UniProt P21397).
T1 sequence (P21397 whole entry): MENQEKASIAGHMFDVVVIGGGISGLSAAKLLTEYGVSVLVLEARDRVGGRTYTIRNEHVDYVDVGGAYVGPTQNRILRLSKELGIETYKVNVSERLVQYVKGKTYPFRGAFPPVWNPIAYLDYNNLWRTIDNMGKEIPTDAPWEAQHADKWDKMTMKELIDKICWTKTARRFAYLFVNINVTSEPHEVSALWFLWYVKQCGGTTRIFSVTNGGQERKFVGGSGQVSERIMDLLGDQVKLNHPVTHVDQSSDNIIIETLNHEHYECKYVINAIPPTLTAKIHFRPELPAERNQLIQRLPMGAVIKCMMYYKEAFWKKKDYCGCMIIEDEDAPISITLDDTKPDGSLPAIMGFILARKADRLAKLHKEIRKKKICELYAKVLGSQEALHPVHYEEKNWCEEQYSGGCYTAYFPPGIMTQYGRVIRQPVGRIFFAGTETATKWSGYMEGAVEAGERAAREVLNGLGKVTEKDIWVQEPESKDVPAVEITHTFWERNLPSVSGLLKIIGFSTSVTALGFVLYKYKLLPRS
The data set can be described thus: Inhibition of human recombinant MAO-A expressed in insect BT1-TN-5B1-4 cells assessed as production of hydrogen peroxide from p-tyramine at 100 uM up to 15 mins by amplex red-based fluorometric assay. Particulars: 0.25 h; for inhibition (INH): 100 µM; call rule not given here. The method in brief:
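Recombinant hMAO-A came from microsomes of baculovirus-infected BTI-TN-5B1-4 insect cells, at 1.1 μg protein. It was preincubated with the test drug in 0.05 M sodium phosphate, pH 7.4, for 15 min at 37 °C. The reaction was started with 200 μM Amplex Red, 1 U/mL HRP and 1 mM p-tyramine (final). H2O2-derived resorufin fluorescence (ex 545, em 590 nm) was read over 15 min. Enzyme-free background was subtracted against vehicle controls. 100 μM was the highest concentration tested.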

For data set [2], the species on record is Homo sapiens. The data set can be described thus: Selectivity index, ratio of IC50 for human recombinant MAO-A to IC50 for human recombinant MAO-B.
Data set [3] deals with T2, Amine oxidase [flavin-containing] B (Homo sapiens, UniProt P27338).
T2 sequence (P27338 whole entry): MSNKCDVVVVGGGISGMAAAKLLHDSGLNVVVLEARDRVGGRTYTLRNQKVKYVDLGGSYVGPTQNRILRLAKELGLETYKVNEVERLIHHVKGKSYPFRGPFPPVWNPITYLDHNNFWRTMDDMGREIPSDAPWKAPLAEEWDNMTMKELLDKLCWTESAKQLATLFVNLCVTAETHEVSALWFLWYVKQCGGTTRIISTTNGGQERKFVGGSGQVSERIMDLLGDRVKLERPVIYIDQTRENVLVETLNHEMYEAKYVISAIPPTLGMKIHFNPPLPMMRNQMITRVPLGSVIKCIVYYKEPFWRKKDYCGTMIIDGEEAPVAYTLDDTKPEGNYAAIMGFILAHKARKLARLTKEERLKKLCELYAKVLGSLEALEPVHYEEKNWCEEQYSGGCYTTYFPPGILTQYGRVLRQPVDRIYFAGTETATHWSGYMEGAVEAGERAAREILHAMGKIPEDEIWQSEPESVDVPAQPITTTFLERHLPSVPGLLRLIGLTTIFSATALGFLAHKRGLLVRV
Description: Inhibition of human recombinant MAO-B expressed in insect BT1-TN-5B1-4 cells assessed as production of hydrogen peroxide from p-tyramine up to 15 mins by amplex red-based fluorometric assay. The class given is cell-based.

Data set [4] concerns the target T1, Amine oxidase [flavin-containing] A. Description: Inhibition of human recombinant MAO-A expressed in insect BT1-TN-5B1-4 cells assessed as production of hydrogen peroxide from p-tyramine up to 15 mins by amplex red-based fluorometric assay.
Data set [5] has as its target T2, Amine oxidase [flavin-containing] B. The data set can be described thus: Inhibition of human recombinant MAO-B expressed in insect BT1-TN-5B1-4 cells assessed as production of hydrogen peroxide from p-tyramine at 100 uM up to 15 mins by amplex red-based fluorometric assay. Particulars: 0.25 h. The method in brief: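 hMAO-B was used as microsomes from BTI-TN-5B1-4 insect cells infected with recombinant baculovirus, at 7.5 μg protein. It was preincubated for 15 min at 37 °C with the test drug in sodium phosphate buffer, 0.05 M, pH 7.4. The reaction was then started with final 200 μM Amplex Red, 1 U/mL horseradish peroxidase and 1 mM p-tyramine. Resorufin fluorescence (545/590 nm) was followed at 37 °C for 15 min, minus the no-enzyme background and relative to vehicle controls. The top concentration was 100 μM.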

As for `Cc1ccc2oc(=O)c(-c3ccc(O)cc3)cc2c1`, the “inhibition (INH)” value in data set [1] is recorded as “Not Active”.
`CC(=O)COc1ccc2oc(=O)c(-c3ccc(C)cc3)cc2c1`: in data set [2], the Ratio IC50 was > 18. Besides, in data set [3], the IC50 (as a rule, the midpoint of a concentration-inhibition curve) turned out to be 5520 nM. The “inhibition (INH)” value in data set [1] is given as “Not Active”.
With `Cc1ccc(-c2cc3cc(O)ccc3oc2=O)cc1`, in data set [2], the Ratio IC50 was found to be 372. Also, the IC50 in data set [3] was found to be 67.1 nM; in data set [4], 24.9 µM.
As for `COc1cc(-c2cc3cc(C)ccc3oc2=O)cc(OC)c1OC`, the Ratio IC50 in data set [2] is > 623. Also, the “inhibition (INH)” value in data set [1] was “Not Active”.
The matching figures for `COc1cc(OC)cc(-c2cc3cc(C)ccc3oc2=O)c1`: > 11100 and “Not Active”.
As for `COc1ccc2oc(=O)c(-c3ccc(C)cc3)cc2c1`, the Ratio IC50 in data set [2] is > 6790. Besides, the IC50 in data set [3] came out at 1.52 nM. Moreover, the “inhibition (INH)” value in data set [1] was “Not Active”.
With `CC(=O)COc1cccc(-c2cc3cc(C)ccc3oc2=O)c1`, the Ratio IC50 in data set [2] was > 555. In addition, the IC50 in data set [3] turned out to be 180 nM. The inhibition – broadly, how much of the control response was suppressed – at 100 µM in data set [1] was 40%.
Regarding `COc1cc(-c2cc3cc(C)ccc3oc2=O)ccc1Br`, in data set [2], the Ratio IC50 is > 31200. For the same molecule, the IC50 in data set [3] stood at 3.25 nM. The “inhibition (INH)” value in data set [1] is “Not Active”.
With `COc1ccc(-c2cc3cc(C)ccc3oc2=O)cc1OC`, the Ratio IC50 in data set [2] was found to be 9210. Besides, the IC50 worked out at 2.73 nM in data set [3] and 25.1 µM in data set [4].
As to `Cc1ccc(-c2cc3cc(OC4CCCC4)ccc3oc2=O)cc1`, the Ratio IC50 in data set [2] is > 6.9. The IC50 in data set [3] came out at 14500 nM. Also, in data set [1], the “inhibition (INH)” value is “Not Active”.
Consider `COc1cc(-c2cc3cc(C)ccc3oc2=O)c(Br)c(OC)c1OC`, for which the “inhibition (INH)” value in data set [1] and in data set [5] was “Not Active” in each case.
As to `Cc1ccc2oc(=O)c(-c3cccc(O)c3)cc2c1`, in data set [2], the Ratio IC50 came out at 54. Further, the IC50 in data set [3] was 650 nM; in data set [4], 35 µM.
Consider `COc1ccccc1-c1cc2cc(C)ccc2oc1=O`, for which the “inhibition (INH)” value in data set [1] and in data set [5] was “Not Active” throughout.
As to `COc1cc(OC)c(Br)c(-c2cc3cc(C)ccc3oc2=O)c1`, the Ratio IC50 in data set [2] is > 1.9. Also, the IC50 in data set [3] turned out to be 54000 nM. Also, the “inhibition (INH)” value in data set [1] is recorded as “Not Active”.
On to `COc1ccc(-c2cc3cc(C)ccc3oc2=O)cc1`, for which the Ratio IC50 in data set [2] is > 7660. The “inhibition (INH)” value in data set [1] is given as “Not Active”.
Regarding `Cc1ccc2oc(=O)c(-c3ccccc3)cc2c1`, the Ratio IC50 in data set [2] was > 352. Besides, the “inhibition (INH)” value in data set [1] is recorded as “Not Active”.
For `COc1cccc(-c2cc3cc(C)ccc3oc2=O)c1` the same measures were > 125000 and “Not Active”.
Consider `Cc1cccc(-c2cc3cc(C)ccc3oc2=O)c1`, for which the Ratio IC50 in data set [2] was > 6670. Besides, the 50% inhibitory concentration (IC50) in data set [3] worked out at 15 nM. Besides, the inhibition at 100 µM in data set [1] came to 40%.
Take `COc1ccc2oc(=O)c(-c3cccc(C)c3)cc2c1`: the Ratio IC50 in data set [2] was > 5880. Further, the IC50 in data set [3] stood at 17.1 nM. For the same molecule, the “inhibition (INH)” value in data set [1] is on record as “Not Active”.
Regarding `Cc1ccc2oc(=O)c(-c3ccccc3O)cc2c1`, the Ratio IC50 in data set [2] is 180. For the same molecule, the IC50 in data set [3] was 120 nM; in data set [4], 21.6 µM.
`COc1ccc(-c2cc3cc(C)ccc3oc2=O)cc1Br`: in data set [2], the Ratio IC50 was > 136000. Also, in data set [3], the IC50 was 0.74 nM. Also, the “inhibition (INH)” value in data set [1] was “Not Active”.
For the molecule `Cc1ccc(-c2cc3cc(C)ccc3oc2=O)cc1`, the “inhibition (INH)” value in data set [1] was “Not Active”.
